# MT1-MMP act inh – MT1-MMP (human) activation inhibition | HT1080 RFP-PRO-GFP cells, GFP/RFP ratio fluorescence, overnight; percent of plate control window, DMSO zero | GFP/RFP ratio change, % at 20 µM | hit rate 0.061% among 360,000;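 active = GFP/RFP ratio change of at least 30% with cell ATP level not reduced by more than half and red fluorescence within 50% of control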
#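 Assay system: HT1080 RFP-PRO-GFP cells. Benchmarks: DMSO vehicle wells and RFP-L50D-GFP reporter cell wells. Times: overnight cell settling, then overnight compound exposure, 37 °C, 5% CO2. Compound: 20 µM single dose, 1% DMSO. Read-out basis: GFP/RFP fluorescence ratio.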
# eLon inh – E. coli protease La inhibition; P0A9M0; purified E. coli Lon protease, fluorescence polarization; inhibition, % at 7.94 µM; hit rate 0.42% among 360,000; in the data active = inhibition above about 13%, passing the limit was not always enough;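 note: 0% = enzyme with probe and DMSO and 100% = no enzyme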
# SKN-1 block – blocks SKN-1 activity in C. elegans. C. elegans VP596 Pgst-4::GFP/RFP ratio, acrylamide-induced, 24 h. inhibition, % at 21.8 µM. hit rate 0.49% among 360,000. AID 624304;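 active = interference check ratio from 0.5 to 1.5 plus GFP to RFP signal ratio inhibition reaching or exceeding a fixed threshold, cut at about 30% in these data, passing the limit was not always enough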
# PREPL inhibitor – inhibits the human prolyl oligopeptidase-like enzyme | Q4J6C6 | recombinant PREPL, fluorescence polarization activity-based probe | inhibition, % at 5.96 µM | hit rate 0.68% among 320,000 | AID 2751;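 note: 0% = enzyme with DMSO and 100% = wells lacking enzyme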
# Target sequence (Q4J6C6 whole entry, looked up): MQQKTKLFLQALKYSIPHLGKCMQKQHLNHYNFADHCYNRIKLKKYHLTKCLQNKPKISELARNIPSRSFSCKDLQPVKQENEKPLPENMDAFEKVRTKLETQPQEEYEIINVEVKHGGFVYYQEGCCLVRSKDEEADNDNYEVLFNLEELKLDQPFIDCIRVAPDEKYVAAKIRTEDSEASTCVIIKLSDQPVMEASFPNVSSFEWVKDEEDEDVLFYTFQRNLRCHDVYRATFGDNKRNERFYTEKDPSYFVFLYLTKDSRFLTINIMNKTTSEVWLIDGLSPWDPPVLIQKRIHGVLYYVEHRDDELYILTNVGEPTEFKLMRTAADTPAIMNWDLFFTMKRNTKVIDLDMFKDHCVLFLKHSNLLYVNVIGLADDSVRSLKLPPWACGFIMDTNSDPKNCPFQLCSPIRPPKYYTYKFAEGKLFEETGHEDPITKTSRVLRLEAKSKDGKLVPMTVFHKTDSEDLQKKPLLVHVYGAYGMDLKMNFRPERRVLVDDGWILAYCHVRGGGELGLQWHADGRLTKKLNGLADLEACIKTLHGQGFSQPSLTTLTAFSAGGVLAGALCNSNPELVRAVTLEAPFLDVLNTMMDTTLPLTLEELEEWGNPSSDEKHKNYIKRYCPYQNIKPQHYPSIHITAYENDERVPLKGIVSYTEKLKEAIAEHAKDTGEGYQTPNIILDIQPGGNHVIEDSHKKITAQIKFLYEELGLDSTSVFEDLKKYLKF
# hiPSC survival – increases survival of single human iPS cells; survival enhancement, % at 20 µM; hiPSC single-cell survival, ATPlite luminescence; 100% = ROCK inhibitor wells, 0% = DMSO; hit rate 0.044% among 360,000; AID 602274; in the data active = survival enhancement above about 18%;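 note: cells exposed to compounds for 16 hours before the ATP read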
# TbMetRS inhib – blocks T. brucei methionyl-tRNA synthetase activity. purified T. brucei MetRS, ATP depletion, Kinase-Glo luminescence. inhibition, % at 11.9 µM. hit rate 0.4% among 360,000. AID 624268;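 active = inhibition above a per-plate cutoff of the control wells' mean inhibition plus 3 SD, cut at about 5.5% in these data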;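 note: 0% = DMSO wells median and 100% = median of wells with control inhibitor compound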
#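 Dosing: 11.9 µM compound single dose, 0.9% DMSO; Assay system: purified T. brucei MetRS enzyme; Measured by: Kinase-Glo luciferase luminescence reporting remaining unconsumed ATP; Schedule: 15 min plus 2 h at 25 °C.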
# PREPL inh cf – human PREPL inhibition, confirmation. hit rate 67% among 2,000. shares compounds with PREPL inhibitor. recombinant PREPL, fluorescence polarization activity probe. inhibition, % at 5.96 µM;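 note: 0% = protein with DMSO and 100% = wells lacking protein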
# * = called active by the depositor; x = no result shown; + = active, no number; ! = not confirmed by another sample. Only some compounds are listed: those with a hit (about 1.8% of all), similar ones and a draw of the others. Cut-off read from the data, not from the text of the source, unless noted: active = inhibition above about 43%; inactive = the rest.
SMILES,MT1-MMP act inh,eLon inh,SKN-1 block,PREPL inhibitor,hiPSC survival,TbMetRS inhib,PREPL inh cf
CCOC(=O)N1CCC(NC(=O)C2CCN(C(=O)c3cc4sccc4n3CC)CC2)CC1,2,11,12,6,0,0,x
O=C(C1=C[C@@H](c2ccc(C(F)(F)F)cc2)C[C@@H](OCCCCO)O1)N1CCN(Cc2ccc3c(c2)OCO3)CC1,3,0,-8,70*,-2,0,60*
CCCCC(=O)N(C)c1c(CC)nc2c(OCC(=O)c3ccc(Cl)cc3Cl)cccn12,-8,8,5,x,-1,0,x
COc1ccc(C=NNc2ccc(S(=O)(=O)Nc3ccccc3C(=O)O)cc2[N+](=O)[O-])c(OC)c1,27,-2,7,51*,1,0,49*
C[C@H](CO)N1C[C@H](C)[C@@H](CN(C)S(=O)(=O)c2cccc(F)c2)OCc2cnnn2CCCC1=O,3,7,0,x,-2,0,x
C#CCOCCOCCOCCNc1nc(N2CCN(C(=O)CCCCCCCCCCNC(=O)[C@H](CCCCN)n3cc(CCO)nn3)CC2)nc(N2CCN(C(=O)CCCCCCCCCCNC(=O)[C@H](CCCCN)n3cc(C[C@@H](C)CC)nn3)CC2)n1,x,x,x,45*,x,x,55*
O=C(Oc1ccc2ccc(=O)oc2c1)c1cccs1,-1,13,-3,45*,0,1,60*
O=C(CCS(=O)(=O)c1ccc(Cl)cc1)Oc1ccc2c(c1)OCO2,1,-11,8,25,-2,-1,x
COc1c(Cl)ccc(Cl)c1C(=O)NC(=S)N1CCOCC1,2,-4,-13,-2,1,-1,x
COc1ccc(/C=C/C(=O)NCCCNC(=O)/C=C/c2ccc(OC)c(OC)c2)cc1OC,6,7,-14,5,2,0,x
C[C@H](CO)N1C[C@H](C)[C@H](CN(C)Cc2ccccc2)Oc2c(NC(=O)Nc3ccc(F)cc3)cccc2C1=O,2,2,1,53*,2,0,55*
S=C(NCCCN1CCOCC1)N1CCN(c2nc(-c3ccc(Cl)cc3)cs2)CC1,-3,1,-11,44*,-6,0,43*
O=C(COC(=O)Cc1ccc(S(=O)(=O)N2CCOCC2)s1)Nc1ccc([N+](=O)[O-])cc1,-5,-4,25,45*,0,0,38
COc1ccc(C2CC(c3ccccc3C)n3nc(N)nc3N2)cc1 (centres undefined),0,-3,11,51*,-1,0,48*
C#CCOCCOCCOCCNc1nc(N2CCN(C(=O)CCCCCCCCCCNC(=O)[C@H](CCCCN)n3cc(C[C@@H](C)CC)nn3)CC2)nc(N2CCN(C(=O)CCCCCCCCCCNC(=O)[C@@H]([C@H](C)O)n3cc(C)nn3)CC2)n1,-34,-1,6,35,-4,0,x
Cc1c(CCC(=O)NCCCn2ccnc2)c(=O)oc2c(C)c3oc4c(c3cc12)CCCC4,4,-6,3,49*,3,-1,38
Nc1ccc2c(c1)C/C(=C/c1ccco1)C2=O,-10,-13,4,29,-2,0,x
COCCn1nnnc1C(C(C)C)N1CCN(C(=O)c2ccco2)CC1 (centres undefined),-3,-7,17,-8,2,-1,x
C#CCOCCOCCOCCNc1nc(N2CCN(C(=O)CCCCCCCCCCNC(=O)[C@@H](CCC(=O)O)n3cc(CCCCCN)nn3)CC2)nc(N2CCN(C(=O)CCCCCCCCCCNC(=O)[C@H](CO)n3cc(CCCSC)nn3)CC2)n1,5,-1,5,19,8,1,x
Cc1ccc(-n2cccc2C(=S)N=P(N(C)C)(N(C)C)N(C)C)cc1,-16,-4,1,44*,-2,0,37
COc1ccc(N2CCN(CCC(O)c3ccc4ccccc4c3)CC2)cc1 (centres undefined),3,3,-25,71*,0,-2,68*
CN(C)c1ccc(NC(=O)c2cccc(C(=O)Nc3ccc(N(C)C)cc3)n2)cc1,1,-10,23,72*,-2,-1,70*
CN1CCCC1CCNc1ccc2sc3ccccc3c(=O)c2c1 (centres undefined),-70,-18,17,51*,-5,0,48*
O=C1N[C@@H](c2ccccc2)COC(=O)[C@@H](Cc2ccc(F)cc2)C/C=C\C[C@@H]1CC(=O)N(CCO)Cc1ccccc1,0,1,0,52*,-1,0,41
O=C(NN=C(Cc1ccccc1)Cc1ccccc1)c1ccccc1F,5,-9,-5,11,0,-1,x
SMILES,MT1-MMP act inh,eLon inh,SKN-1 block,PREPL inhibitor,hiPSC survival,TbMetRS inhib,PREPL inh cf
O=C(N/N=C/c1ccccn1)c1cc(-c2ccc(Cl)s2)[nH]n1,5,11,8,-5,-1,-1,x
N#CCCN(Cc1ccccc1)C(=O)CCC(=O)c1ccc(F)cc1,0,-37,6,x,2,0,x
C=CCC[C@@H](Cc1ccc(F)cc1)C(=O)OC[C@@H]1CCCN1C(=O)[C@H](CC=C)CC(=O)N[C@H](CO)Cc1ccccc1,-3,-13,0,44*,-2,0,27
O=C(C1=C[C@@H](c2ccc(Br)cc2)C[C@@H](OCc2ccc(CO)cc2)O1)N1CCN(Cc2ccccc2)CC1,-3,2,15,66*,0,0,53*
COC(=O)C1=C(C)NC(C)=C(C(=O)OCC2CCCO2)C1c1ccc(Cl)c([N+](=O)[O-])c1 (centres undefined),-6,-9,12,4,1,0,x
CC(=O)Nc1cccc(-c2ccnc3c2CC(C)(C(=O)Nc2cccc(C(C)=O)c2)O3)c1 (centres undefined),6,-3,12,x,-1,0,x
COc1ccc(OC)c(-c2c3cc(O)c(=O)cc-3oc3cc(O)c(O)cc23)c1,-31,+,69,78*,-2,3,77*
Cc1csc(CCc2nc(C)cs2)n1,-2,-2,14,-6,-2,0,x
Cc1ccc(N2C(=O)CS(=O)C(c3ccccc3)C2=O)cc1C (centres undefined),0,17,8,-8,-3,1,x
O=C(COC(=O)/C=C/c1ccc(Cl)cc1)Nc1cccc(S(=O)(=O)NC2=NCCCCC2)c1,-2,-18,-6,44*,0,0,35
O=C(Nn1c(O)c(C=C2N=c3ccccc3=N2)sc1=S)c1ccccc1,12,-21,1,8,4,5,x
Oc1nc(Nc2cccc(Cl)c2)sc1/C=C1\C=Nc2ccccc21,-4,-10,4,56*,4,1,64*
CC(C)(C)NC(=O)CSC(=Nc1cccc(F)c1)NC#N,-47,-57,7,64*,0,0,3
